Test results from ChEMBL document CHEMBL1141057, “Synthesis and antibacterial activity of a novel series of DNA gyrase inhibitors: 5-[(E)-2-arylvinyl]pyrazoles” (Bioorg Med Chem Lett, 2005).
≈ marks a conversion by molar mass, not a printed value.

Key:
[1] = tested on: Enterococcus faecium; experiment: Minimal inhibitory concentration against Enterococcus faecium ATCC 19434 (VSE); susceptible strain; assay type: functional
[2] = tested on: Enterococcus faecium; experiment: Minimal inhibitory concentration against Enterococcus faecium KU1778 (VRE); sparfloxacin, clarithromycin, ampicillin, vancomycin resistant strain; assay type: functional
[3] = tested on: Streptococcus pneumoniae; experiment: Minimal inhibitory concentration against Streptococcus pneumoniae KT2524 (PRSP); sparfloxacin, clarithromycin, ampicillin resistant strain; assay type: functional
[4] = tested on: Streptococcus pneumoniae; experiment: Minimal inhibitory concentration against Streptococcus pneumoniae ATCC 49619 (PSSP); susceptible strain; assay type: functional
[5] = tested on: Escherichia coli; experiment: Minimal inhibitory concentration against Escherichia coli NIHJ JC-2; susceptible strain; assay type: functional
Summary of the method: (§1)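 MIC determined by the microdilution method.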

[6] = tested on: Staphylococcus aureus; experiment: Minimal inhibitory concentration against Staphylococcus aureus FDA 209P; susceptible strain; assay type: functional
Summary of the method: (§2)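 MIC determined by the microdilution method against Gram-positive strains, including a susceptible strain and a multidrug-resistant S. aureus strain.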

[7] = tested on: Staphylococcus aureus; experiment: Minimal inhibitory concentration against Staphylococcus aureus KMP9 (MRSA); sparfloxacin, clarithromycin, ampicillin resistant strain; assay type: functional
[8] = tested on: Staphylococcus aureus; experiment: Minimal inhibitory concentration against Staphylococcus aureus FDA 209P(MSSA); susceptible strain; assay type: functional
[9] = tested on: Escherichia coli; experiment: Minimal inhibitory concentration against Escherichia coli W3110 delta acrA; A multidrug efflux pump mutant; assay type: functional; summary of the method: as §1
[10] = tested on: Staphylococcus aureus; experiment: Minimal inhibitory concentration against Staphylococcus aureus KMP9; multidrug resistant strain; assay type: functional; summary of the method: as §2
[11] = molecular target: T1, DNA topoisomerase 4 subunit A (Escherichia coli K-12, UniProt P0AFI2); experiment: Inhibitory activity against decatenation of DNA topoisomerase IV isolated from Escherichia coli
T1 sequence (P0AFI2 whole entry): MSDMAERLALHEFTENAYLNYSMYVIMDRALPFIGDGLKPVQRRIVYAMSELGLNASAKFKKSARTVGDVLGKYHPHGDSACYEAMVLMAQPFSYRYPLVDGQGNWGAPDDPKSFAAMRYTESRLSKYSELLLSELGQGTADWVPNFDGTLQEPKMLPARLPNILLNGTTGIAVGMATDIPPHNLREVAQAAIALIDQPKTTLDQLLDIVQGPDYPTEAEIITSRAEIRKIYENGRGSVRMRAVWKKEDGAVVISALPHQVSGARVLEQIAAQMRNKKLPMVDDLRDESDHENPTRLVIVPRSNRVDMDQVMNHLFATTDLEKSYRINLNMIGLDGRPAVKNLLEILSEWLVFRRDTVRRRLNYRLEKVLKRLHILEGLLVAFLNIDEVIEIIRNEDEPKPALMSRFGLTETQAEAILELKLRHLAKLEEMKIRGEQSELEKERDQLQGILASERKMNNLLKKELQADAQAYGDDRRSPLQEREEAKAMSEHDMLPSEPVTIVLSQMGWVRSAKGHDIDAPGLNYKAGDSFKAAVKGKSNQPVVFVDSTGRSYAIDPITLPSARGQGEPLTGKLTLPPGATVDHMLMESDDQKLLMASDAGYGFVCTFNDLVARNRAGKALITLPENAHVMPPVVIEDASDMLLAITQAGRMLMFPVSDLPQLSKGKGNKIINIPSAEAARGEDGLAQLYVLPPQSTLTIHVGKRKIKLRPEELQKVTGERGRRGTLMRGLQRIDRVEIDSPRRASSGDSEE

[12] = molecular target: DNA gyrase (Escherichia coli, UniProt P0AES4+P0AES6); experiment: Inhibitory activity against supercoiling activity of DNA gyrase isolated from Escherichia coli; assay type: protein-complex assay
[13] = tested on: Staphylococcus aureus; experiment: 4 Minimal inhibitory concentration against Staphylococcus aureus KMP9; multidrug resistant strain; assay type: functional; summary of the method: as §2

SMILES	MIC [1] [µg/mL]	MIC [2] [µg/mL]	MIC [3] [µg/mL]	MIC [4] [µg/mL]	MIC [5] [µg/mL]	MIC [6] [µg/mL]	MIC [7] [µg/mL]	MIC [8] [µg/mL]	MIC [9] [µg/mL]	MIC [10] [µg/mL]	IC50 [11] [µM]	IC50 [12] [µM]	MIC [13] [µg/mL]
Clc1cccc(-n2nc(C3CCNCC3)cc2CCc2c[nH]c3ccc(Cl)cc23)c1	16 (≈ 36.4 µM)	16 (≈ 36.4 µM)	8 (≈ 18.2 µM)	16 (≈ 36.4 µM)	64 (≈ 146 µM)	16 (≈ 36.4 µM)	16 (≈ 36.4 µM)	16 (≈ 36.4 µM)	16 (≈ 36.4 µM)	16 (≈ 36.4 µM)	–	–	–
Clc1cccc(-n2nc(C3CCNCC3)cc2/C=C/c2cc3cc(Cl)ccc3[nH]2)c1	–	–	–	–	16 (≈ 36.6 µM)	2 (≈ 4.57 µM)	–	–	4 (≈ 9.15 µM)	4 (≈ 9.15 µM)	–	–	–
Clc1cccc(Cl)c1/C=C/c1cc(C2CCNCC2)[nH]n1	–	–	–	–	> 128	128 (≈ 397 µM)	–	–	> 128	> 128	–	–	–
Clc1cccc(-n2nc(C3CCNCC3)cc2/C=C/c2c[nH]c3ccc(Cl)cc23)c1	2 (≈ 4.57 µM)	2 (≈ 4.57 µM)	2 (≈ 4.57 µM)	2 (≈ 4.57 µM)	8 (≈ 18.3 µM)	1 (≈ 2.29 µM)	1 (≈ 2.29 µM)	1 (≈ 2.29 µM)	4 (≈ 9.15 µM)	1 (≈ 2.29 µM)	31.8	18.3	–
Clc1cccc(-n2nc(C3CCNCC3)cc2/C=C/c2ccc(OCc3ccc(Cl)c(Cl)c3)cc2)c1	–	–	–	–	32 (≈ 59.4 µM)	2 (≈ 3.71 µM)	–	–	4 (≈ 7.42 µM)	4 (≈ 7.42 µM)	–	–	–
Clc1ccc(/C=C/c2cc(C3CCNCC3)[nH]n2)cc1Cl	–	–	–	–	8 (≈ 24.8 µM)	4 (≈ 12.4 µM)	–	–	4 (≈ 12.4 µM)	4 (≈ 12.4 µM)	–	–	–
Clc1ccc(COc2ccc(/C=C/c3cc(C4CCNCC4)[nH]n3)cc2)cc1Cl	2 (≈ 4.67 µM)	1 (≈ 2.33 µM)	1 (≈ 2.33 µM)	2 (≈ 4.67 µM)	4 (≈ 9.34 µM)	2 (≈ 4.67 µM)	2 (≈ 4.67 µM)	2 (≈ 4.67 µM)	2 (≈ 4.67 µM)	2 (≈ 4.67 µM)	64.9	32.4	–
Clc1cccc(-n2nc(C3CCNCC3)cc2CCc2c(Cl)cccc2Cl)c1	–	–	–	–	> 128	32 (≈ 73.6 µM)	–	–	16 (≈ 36.8 µM)	32 (≈ 73.6 µM)	–	–	–
Clc1cccc(-n2nc(C3CCNCC3)cc2/C=C/c2ccc(Cl)c(Cl)c2)c1	–	–	–	–	16 (≈ 37 µM)	8 (≈ 18.5 µM)	–	–	4 (≈ 9.24 µM)	–	–	–	4 (≈ 9.24 µM)
Cn1cc(/C=C/c2cc(C3CCNCC3)nn2-c2cccc(Cl)c2)c2cc(Cl)ccc21	2 (≈ 4.43 µM)	1 (≈ 2.22 µM)	1 (≈ 2.22 µM)	1 (≈ 2.22 µM)	> 128	2 (≈ 4.43 µM)	2 (≈ 4.43 µM)	2 (≈ 4.43 µM)	4 (≈ 8.86 µM)	2 (≈ 4.43 µM)	35.4	–	–
Clc1cccc(Cl)c1CCc1cc(C2CCNCC2)[nH]n1	–	–	–	–	128 (≈ 395 µM)	32 (≈ 98.7 µM)	–	–	64 (≈ 197 µM)	64 (≈ 197 µM)	–	–	–
Clc1cccc(-n2nc(C3CCNCC3)cc2/C=C/c2c(Cl)cccc2Cl)c1	8 (≈ 18.5 µM)	8 (≈ 18.5 µM)	4 (≈ 9.24 µM)	4 (≈ 9.24 µM)	64 (≈ 148 µM)	4 (≈ 9.24 µM)	4 (≈ 9.24 µM)	4 (≈ 9.24 µM)	4 (≈ 9.24 µM)	4 (≈ 9.24 µM)	–	–	–
